# Screens: PubChem BioAssay, SRMLSC
# The full list was thinned out, with hits kept by preference.
# H69AR inhibit = growth inhibitors of human H69AR lung tumor cells. H69AR lung tumor viability, ATP luminescence, 72 h; hits give low values. viability, % at 10 µM. actives 6% (n = 85,000);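 active = viability at or below 40%; inactive = viability above 40%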;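 note: multidrug resistant small cell line overexpressing MRP-1 efflux transporter; 100% = mean luminescence of untreated control wells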
# HUVEC inhibit = blocks proliferation of human endothelial cells; HUVEC proliferation, CellTiter-Glo luminescence, 72 h; hits give low values; viability, % at 10 µM (by protocol); actives 1.1% (n = 86,000); AID 648;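 active = viability at or below 30%; inactive = viability above 30%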;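 note: 100% = median luminescence of DMSO-only cell control wells on each plate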
# HCT116 bCat-KO = beta-catenin-lacking colon tumor cell growth suppression | AID 818 | actives 1.5% (n = 140,000) | viability, % at 10 µM | HCT116 beta-catenin knockout viability, CellTiter-Glo, 60 h; hits give low values;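 active = viability at or under a set limit, the compound median less 4 SD, cut at about 6% in these data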;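 note: 0% = Hyamine 1622 control at 20 µM and 100% = untreated cell control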
# HCT116 PTEN-null = suppresses growth of cells with PTEN deletion | HCT116 PTEN-null viability, CellTiter-Glo, 60 h; hits give low values | viability, % at 10 µM | actives 1.2% (n = 140,000);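 active = viability at or below a set limit, 4 SD under the median of all tested compounds, cut at about 3.7% in these data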;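 note: PTEN knockout HCT116 line with beta catenin targeted HCT116 as companion control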
# Fibroblast inh = blocks proliferation of human lung fibroblasts; LL 47 human lung fibroblast viability, ATP luminescence; hits give low values; AID 719; viability, % at 10 µM; actives 1.1% (n = 85,000);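 active = viability at or below 50% in the single dose screen; inactive = viability above 50%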;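 note: compound exposure lasted 72 h before the ATP readout; 100% = median luminescence of untreated cell-only wells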
#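 material = human LL 47 lung fibroblast cells | dosing = compounds added from tenfold dosing solution, 0.1% DMSO final | timing = overnight cell rest, 72 h compound treatment at 37 °C | measured by = CellTiter-Glo luminescence measuring cellular ATP | evaluation = % viability versus median cells-only luminescence | control set = cell-only wells, no compound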
# * marks the source's active call; other numbers are inactive results; nt = not tested or not shown.
SMILES,H69AR inhibit,HUVEC inhibit,HCT116 bCat-KO,HCT116 PTEN-null,Fibroblast inh
c1ccc(-c2nc(NCCCn3ccnc3)c3oc4ccccc4c3n2)cc1,18*,54,25,26,88
COc1ccc(C(=O)Nc2ccc([N+](=O)[O-])cn2)c(OC)c1,nt,nt,79,77,nt
Cc1cccc2cc(CN(CC3CCCO3)S(=O)(=O)c3ccccc3)c3nnnn3c12 (configuration not stated),100,95,nt,nt,86
O=C1S/C(=C/c2ccc(N3CCOCC3)o2)C(=O)N1Cc1ccc(F)cc1,26*,71,96,102,67
CCN1C=CC(=C2C(=O)c3ccccc3C2=O)C=C1,27*,61,50,57,69
CCOc1cc(C(=O)N/N=C\c2cn(CC)nc2C)cc(OCC)c1OCC,nt,nt,102,97,nt
CC(=O)Nc1ccc(Nc2cc(C)nc3c(-c4ccccc4)cnn23)cc1,nt,nt,51,39,nt
CCCCCCC(=O)N1CCN(c2cc3c(cc2F)c(=O)c(C(=O)O)cn3CC)CC1,27*,92,nt,nt,87
O=C(CCN1CCN(CCC(=O)c2ccccc2)CC1)c1ccccc1,1.2*,96,nt,nt,93
CCn1cc([N+](=O)[O-])c(C(=O)N2N=C(c3ccc(O)c(OC)c3)CC2c2ccccc2O)n1 (configuration not stated),nt,nt,71,68,nt
COc1cc(C)c(CNc2ccc(OC)c(OC)c2)cc1C,36*,86,65,83,nt
Clc1ccc2nc(C3CCN(Cc4nnnn4C4CCCCC4)CC3)[nH]c2c1,15*,68,27,30,64
CCOC(=O)C1=NN(C(=O)Nc2ccc(OC)cc2)C2C(=O)N(c3cccc(C(F)(F)F)c3)C(=O)C12 (configuration not stated),nt,nt,86,88,nt
COc1ccc(NC(=O)/C(Cl)=C(/Cl)S(=O)(=O)Cc2ccc(C)cc2)cn1,94,5.4*,3.1*,2.0*,2.3*
Oc1ccc2c(c1)oc1cc(O)ccc12,5.2*,57,83,97,76
CCOC(=O)/C=C(\C)Sc1cc(=O)oc2ccccc12,13*,49,10,7,86
O=C(Nc1ccc(Cl)c(Cl)c1)Nc1nnc(CSc2ccccc2)s1,nt,nt,2.2*,2.6*,nt
Cc1ccccc1-n1c(SCC(=O)NC(N)=O)nc2sc(-c3ccccc3)cc2c1=O,nt,nt,79,74,nt
CCn1c(SC(C)C(=O)O)nc2sc3c(c2c1=O)CCC3 (configuration not stated),78,97,94,98,106
CCc1nc(NCCCn2ccnc2)c2oc3ccccc3c2n1,76,83,90,92,91
COc1cccc(N2CCN(S(=O)(=O)c3ccc4nc(-c5ccccc5)[nH]c4c3)CC2)c1,13*,60,81,90,97
Nc1c(C(=O)C2CC2)sc2nc(-c3cccs3)cc(C(F)(F)F)c12,12*,32,34,25,101
O=C(Nc1ccccc1)c1ccc[nH]1,nt,nt,90,100,nt
CCn1c(=O)cc(SCC(=O)N2CCN(c3ccccc3F)CC2)c2ccccc21,79,77,81,80,100
COc1ccc(C(=O)Nc2nc3cc(OC)c(OC)cc3c(=O)[nH]2)cc1,13*,57,17,13,78
SMILES,H69AR inhibit,HUVEC inhibit,HCT116 bCat-KO,HCT116 PTEN-null,Fibroblast inh
O=C(Nc1cccc(-c2nnc(-c3ccccc3)o2)c1)c1ccco1,15*,83,nt,nt,101
CCOC(=O)/C(=C\Nc1ccccc1C(F)(F)F)Sc1ncc(C(F)(F)F)cc1Cl,100,138,73,78,104
CCOC(=O)c1sc(N)c(C#N)c1COC(=O)CNC(=O)c1ccccc1,84,79,89,102,90
COC(=O)c1sccc1NC(=O)c1ccc2c(c1)OCO2,39*,64,97,89,29*
O/N=C1\CC/C(=N\O)c2nn(-c3ccccc3Cl)nc21,nt,77,105,102,47*
Cc1ccnc(NC(=O)c2ccc([N+](=O)[O-])o2)c1,nt,nt,3.5*,4,nt
COC(=O)c1ccc(Cl)c(NC(C)=O)c1,nt,nt,96,93,nt
O=C(N/N=C/c1cccc([N+](=O)[O-])c1)c1cc2ccccc2o1,nt,nt,3.8*,2.2*,nt
CCN(CC)S(=O)(=O)c1ccc(-c2nnc(SCc3nnc(-c4ccccc4)o3)o2)cc1,20*,53,22,8,69
CCOC(=O)c1nnn(-c2nonc2-n2cccc2)c1CCl,1.5*,3.3*,85,85,35*
O=S(=O)(Nc1cccc2cccnc12)c1ccc(S(=O)(=O)N2CCCC2)cc1,6.0*,54,9,3.8*,57
CC(NC(=O)c1cc(-c2ccc(Br)cc2)on1)c1ccccc1 (configuration not stated),22*,76,54,59,74
Oc1ccc(CNc2ccccc2F)c2cccnc12,28*,94,16,13,74
COc1cc2[nH]c3c(Cl)ncnc3c2cc1OC,nt,nt,79,79,nt
C=CCOC(=O)C1=C(C)NC(SCC(=O)Nc2nccs2)=C(C#N)C1c1ccc(Cl)cc1 (configuration not stated),92,63,38,31,94
C=C(C)C1CC=C(C)/C(=N\NC(=O)CNc2cccc3ccccc23)C1 (configuration not stated),nt,nt,87,88,nt
O=C(CC(=O)c1cc(Cl)ccc1O)c1ccccc1,11*,35,16,22,40*
C=CCNC(=O)CCCCC(=O)NCC=C,32*,96,94,105,97
CCc1ccc(NC(=S)NC2CCN(Cc3ccccc3)CC2)cc1,nt,nt,43,45,nt
CCn1c(=O)c(=O)[nH]c2cc(C(=O)NC3CCCc4ccccc43)ccc21 (configuration not stated),32*,66,29,27,69
O=C1NCCCC2c3cc(O)c4ccccc4c3OC12N1CCCCC1 (configuration not stated),20*,3.4*,19,17,106
NC1=NC2(CCCCC2)n2c(nc3ccccc32)N1,92,88,98,94,87
CC1=C(C(=O)Nc2ccc(C)cc2C)C(c2ccc(Cl)cc2)n2nc(C(=O)OC(C)C)nc2N1 (configuration not stated),nt,nt,80,85,nt
O=C(Nc1ccccc1-c1nc2ccccc2s1)c1ccc(Br)o1,15*,47,47,38,96
O=C(Nc1ccc(C(=O)N2CCCC2)cc1)Nc1ccc(Cl)cc1Cl,nt,nt,89,96,nt
CC1CCN(CCOc2ccc(OCc3ccccc3)cc2)CC1,nt,nt,73,85,nt
Clc1cccc(/C(Cc2nc3ccccc3[nH]2)=N\Nc2ccccc2)c1,nt,nt,72,66,nt
O=C(COC(=O)c1ccc(CSc2ccc(Cl)cc2)cc1)Nc1ccccc1,nt,nt,82,82,nt
O=C(CN1CCN(Cc2ccccc2)CC1)c1ccccc1,87,104,93,101,96
